The target of this assay is T1, Legumain (Homo sapiens) (UniProt Q99538).
T1 sequence (whole entry): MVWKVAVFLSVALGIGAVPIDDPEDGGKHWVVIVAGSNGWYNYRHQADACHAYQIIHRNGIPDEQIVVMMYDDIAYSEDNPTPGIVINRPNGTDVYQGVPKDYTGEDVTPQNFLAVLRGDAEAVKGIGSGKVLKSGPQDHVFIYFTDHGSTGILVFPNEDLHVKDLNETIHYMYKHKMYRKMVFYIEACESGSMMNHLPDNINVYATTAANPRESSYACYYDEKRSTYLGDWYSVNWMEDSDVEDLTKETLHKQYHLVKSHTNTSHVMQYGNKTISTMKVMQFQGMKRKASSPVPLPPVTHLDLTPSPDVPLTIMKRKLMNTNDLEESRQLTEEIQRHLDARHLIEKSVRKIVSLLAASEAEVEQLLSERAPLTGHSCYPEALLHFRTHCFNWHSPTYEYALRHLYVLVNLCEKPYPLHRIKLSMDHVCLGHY
The assay can be described thus: Inhibition of human AE assessed as ratio of pseudo-first-order inhibition rate constant to inhibitor concentration. Put shortly:
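Human AE; inhibitor and substrate incubated at 25 °C in 20 mM citric acid, 60 mM Na2HPO4, 1 mM EDTA, 0.1% CHAPS, pH 5.8 before enzyme addition.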

For the molecule `Cc1ccc(C)c(C(=O)OCC(=O)[C@H](CC(N)=O)NC(=O)OCc2ccccc2)c1`, the Ratio was determined as 109000 M⁻¹ s⁻¹.

These data come from ChEMBL document CHEMBL1150273, “Aza-peptidyl Michael acceptors. A new class of potent and selective inhibitors of asparaginyl endopeptidases (legumains) from evolutionarily diverse pathogens” (J Med Chem, 2008).
